Measurements as given in article PMC10651777 (Blood, 2022).

Experiments:
[1] = tested on: Macrophage inhibitory cytokine-1 (MIC-1); assay: Serum MIC-1 ELISA; type: in vivo, human; conditions: day 5; idasa 150 to 400 mg daily for 5 days
Outline: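 Serum from patients with relapsed/refractory or secondary AML on venetoclax plus idasanutlin. Idasanutlin was given daily or twice daily on days 1–5 of 28-day cycles. MIC-1 was quantified by a human GDF-15 immunoassay kit (ELISA).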

MIC-1 = conditions: day 5 of treatment, 100 mg daily for 5 days, PV; cited from earlier work
[2] = Plasma pharmacokinetics at steady state; type: in vivo, human; conditions: for Cmax: human, plasma, oral, Mean Cmax, steady state
Outline: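 Patients with relapsed/refractory AML or secondary AML received venetoclax daily on days 1–28 (3–5-day ramp-up to 400, 600 or 800 mg) plus idasanutlin 150, 200 or 400 mg daily or 300 mg twice daily on days 1–5 of 28-day cycles. Noncompartmental analysis of venetoclax plasma concentration–time data; summary statistics of steady-state Cmax and trough. Data from 49 patients across 5 cohorts.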

AML = conditions: idasa monotherapy, cited from earlier work
[3] = tested on: R/R AML and newly diagnosed patients with AML unfit for intensive chemotherapy; conditions: ven monotherapy; cited from earlier work
[4] = Cohort B1.2.1, n = 5, ven 600 mg, idasa 150 mg

Row | MIC-1 increases [1] | Cmax ([2]; 400 mg, Cohort B4, n = 8, ven 400 mg, idasa 400 mg) [ng/mL] | Cmax [2, 4] [ng/mL] | Impact of the coadministration of idasa on ven pharmacokinetics ([2]; in vivo) | Pharmacokinetics of ven in this combination ([2]; vs historical ven monotherapy) | SMILES | Plasma MIC-1 levels increase (MIC-1) [fold] | All-grade diarrhea rate (AML; 400-800 mg twice daily microprecipitated bulk powder) [%] | All-grade nausea rate (AML) [%] | All-grade vomiting rate (AML) [%] | CR/CRi/MLFS rate (antileukemic response) (AML) [%] | Rate of grade ≥3 diarrhea (AML) [%] | Rate of grade ≥3 nausea (AML) [%] | All-grade diarrhea rate [3] [%] | All-grade nausea rate [3] [%] | All-grade vomiting rate [3] [%] | CR/CRi rate (CRc) [3] [%] | Rate of grade ≥3 diarrhea [3] [%] | Rate of grade ≥3 nausea [3] [%]
1 | 10- to 20 fold | 7110 | 3220 |  |  | COc1cc(C(=O)O)ccc1NC(=O)[C@@H]1N[C@@H](CC(C)(C)C)[C@](C#N)(c2ccc(Cl)cc2F)[C@H]1c1cccc(Cl)c1F [idasa, idasanutlin] | 4.8 | 91.3 | 73.9 | 39.1 | 21 | 23.9 | 0 |  |  |  |  |  | 
2 |  |  | 1450 | no significant impact | comparable to ven monotherapy | CC1(C)CCC(CN2CCN(c3ccc(C(=O)NS(=O)(=O)c4ccc(NCC5CCOCC5)c([N+](=O)[O-])c4)c(Oc4cnc5[nH]ccc5c4)c3)CC2)=C(c2ccc(Cl)cc2)C1 [ven, Venetoclax] |  |  |  |  |  |  |  | 56 | 59 | 41 | 19 | 6 | 6
